Test results from ChEMBL document CHEMBL1777802, “Synthesis, DNA binding, fluorescence measurements and antiparasitic activity of DAPI related diamidines” (Bioorg Med Chem, 2010).

How the values were obtained:
[1] = system: Poly(dA-dT)oligonucleotide
[2] = Selectivity index, ratio of IC50 for rat L6 cells to IC50 for Plasmodium falciparum K1; type: toxicity, cell-based; details: read-out: Ratio IC50
Procedure, shortened: (§1)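 Selectivity index is IC50 on cultured L6 rat myoblasts divided by IC50 on the parasite (P. falciparum K1 or T. b. rhodesiense STIB900).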

[3] = system: L6; assay: Cytotoxicity against rat L6 cells; type: cell-based
Procedure, shortened: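 Cultured L6 rat myoblast cells were used for the cytotoxicity measurement, giving an IC50.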

[4] = system: Plasmodium falciparum; assay: Antiparasitic activity against Plasmodium falciparum K1
[5] = system: Trypanosoma brucei rhodesiense; assay: Ratio of DAPI IC50 to compound IC50 for Trypanosoma brucei rhodesiense STIB900
[6] = Selectivity index, ratio of IC50 for rat L6 cells to IC50 for Trypanosoma brucei rhodesiense STIB900; type: toxicity, cell-based; details: read-out: Ratio IC50
Procedure, shortened: as §1

[7] = system: Trypanosoma brucei rhodesiense; assay: Antiparasitic activity against Trypanosoma brucei rhodesiense STIB900

Row | Structure (SMILES) | ΔTm [1] | selectivity ratio [2] | IC50 [3] | IC50 [4] | Ratio IC50 [5] | selectivity ratio [6] | IC50 [7]
1 | Cl.Cl.N=C(N)c1ccc2cc(C#Cc3ccc(C(=N)N)c(F)c3)[nH]c2c1 | 16 °C | 763 | 4500 nM | 5.9 nM | 2 | 500 | 9 nM
2 | N=C(N)c1ccc(-c2ccc(-c3nc4ccc(C(=N)N)cc4[nH]3)cc2)cc1 | > 27 °C | 34000 |  |  |  | 2210 | 
3 | N=C(N)c1ccc(-c2ccc(-c3ccc(C(=N)N)cc3)o2)cc1 [FURAMIDINE] |  |  | 6700 nM |  |  |  | 
4 | N=C(N)c1ccc(C#Cc2cc3ccc(C(=N)N)cc3[nH]2)nc1 | 12.2 °C | 933 | 13000 nM | 14.1 nM |  | 60 | 215 nM
5 | N=C(N)c1ccc2cc(-c3ccc(-c4ccccc4)cc3)[nH]c2c1 | 16 °C | 9.8 | 8400 nM | 858 nM |  | 0.96 | 8720 nM
6 | Cl.Cl.N=C(N)c1ccc(-c2ccc(-c3cc4cc(C(=N)N)ccc4[nH]3)cc2)cc1 | 20.9 °C | 55600 | 38900 nM | 0.7 nM | 4.5 | 9720 | 4 nM
7 | Cl.Cl.N=C(N)c1ccc(-c2ccc(-c3cc4ccc(C(=N)N)cc4[nH]3)cc2)cc1 | > 27 °C | 3180 |  |  | 9 | 5250 | 
8 | N=C(N)c1ccc(-c2cc3ccc(C(=N)N)cc3[nH]2)cc1 [DAPI] | > 27 °C |  |  |  |  | 51 | 
9 | N=C(N)c1ccc2cc(C#Cc3ccc(C(=N)N)nc3)[nH]c2c1 | 19.1 °C | 516 | 1600 nM | 3.1 nM |  | 533 | 3 nM
10 | Cl.Cl.N=C(N)c1ccc(C#Cc2cc3ccc(C(=N)N)cc3[nH]2)cc1 | 19 °C | 2290 | 8700 nM | 3.8 nM | 3 | 1450 | 6 nM
